Data reported in ChEMBL document CHEMBL2040747, “Synthesis and biological evaluation of isoxazole, oxazole, and oxadiazole containing heteroaryl analogs of biaryl ureas as DGAT1 inhibitors” (Eur J Med Chem, 2012).
Converted amounts (≈) assume the structure as drawn.

Legend:
[1] = molecular target: Diacylglycerol O-acyltransferase 1 (Homo sapiens) (UniProt O75907); assay: Inhibition of human DGAT1 assessed as conversion of [14C]-oleoyl-CoA to [14C]-triglyceride at 1 uM after 10 mins by scintillation counting
Mus musculus = assay: Antiobesity activity in Swiss mouse assessed as reduction in plasma triglyceride level at 3 mg/kg, po measured after 4 hrs by fat tolerance test; type: functional; parameters: scale not given: the % may be the effect or the level left
How it was run: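 Fasted Swiss mice (4-5 weeks, 25-30 g) gavaged with test compound at 3 mg/kg as a suspension in 0.5% CMC with Tween 80, or with vehicle. Olive oil bolus (10 ml/kg) given 1 h later. Plasma TG measured by kit at 1, 2, 3 and 4 h. AUC0-4h expressed relative to vehicle (100%). Mean ± SEM, n = 8.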

[2] = Aqueous solubility of the compound at pH 7.4 after 24 hrs; type: physicochemical; settings: aqueous medium

Sequence of Diacylglycerol O-acyltransferase 1 (Homo sapiens) (O75907 whole entry, looked up): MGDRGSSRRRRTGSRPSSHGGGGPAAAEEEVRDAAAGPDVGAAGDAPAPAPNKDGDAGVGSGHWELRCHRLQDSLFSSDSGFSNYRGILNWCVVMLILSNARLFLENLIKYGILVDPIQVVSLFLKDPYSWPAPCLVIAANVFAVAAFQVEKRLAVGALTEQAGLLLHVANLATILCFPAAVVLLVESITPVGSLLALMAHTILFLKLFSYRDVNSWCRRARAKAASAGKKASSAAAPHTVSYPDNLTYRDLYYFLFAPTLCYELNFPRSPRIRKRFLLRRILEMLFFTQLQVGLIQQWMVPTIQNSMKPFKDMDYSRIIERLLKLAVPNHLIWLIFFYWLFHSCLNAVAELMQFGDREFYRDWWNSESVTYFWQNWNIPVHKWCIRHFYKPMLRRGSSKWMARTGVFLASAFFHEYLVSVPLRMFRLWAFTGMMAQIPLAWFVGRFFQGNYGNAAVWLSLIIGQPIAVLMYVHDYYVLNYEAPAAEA

In the case of `CC(C)[C@H](NC(=O)c1ncc(-c2ccc(NC(=O)Nc3ccccc3Cl)cc2)o1)C(=O)O`, the inhibition [1] was 80%.
In the case of `Cc1ccc(NC(=O)Nc2ccc(-c3cc(C(=O)N[C@H](C(=O)O)C(C)C)on3)cc2)cc1`, the inhibition [1] was 80%, the Activity (Mus musculus) was 79% and the solubility at 24 h [2] was 380 µg/mL (≈ 871 µM).
Work on `Cc1ccccc1S(=O)(=O)NC(=O)Nc1ccc(-c2cc(C(=O)N[C@H](C(=O)O)C(C)C)on2)cc1` yielded an inhibition [1] of 26%.
Compound `CC(C)[C@H](NC(=O)c1cc(-c2ccc(NC(=O)Nc3ccc(Cl)cc3F)cc2)no1)C(=O)O` has an inhibition [1] of 90%.
Work on `CC(C)[C@H](NC(=O)c1cc(-c2ccc(NC(=O)Nc3ccc(F)cc3)cc2)no1)C(=O)O` yielded an inhibition [1] of 78%.
Work on `CC(C)[C@H](NC(=O)c1cc(-c2ccc(OCc3ccc(F)cc3)cc2)no1)C(=O)O` yielded an inhibition [1] of 18%.
`CC(C)[C@H](NC(=O)c1cc(-c2ccc(Nc3nc4ccc(F)cc4s3)cc2)no1)C(=O)O` gave an Activity (Mus musculus) of 29% and a solubility at 24 h [2] of 60 µg/mL (≈ 132 µM).
With `CC(C)[C@H](NC(=O)c1cc(-c2ccc(NC(=S)Nc3ccccc3F)cc2)no1)C(=O)O` the inhibition [1] was 72%.
For `CC(C)[C@H](NC(=O)c1ncc(-c2ccc(NC(=O)Nc3cccc(Cl)c3)cc2)o1)C(=O)O`, the inhibition [1] was 72%.
`CC(C)[C@H](NC(=O)c1cc(-c2ccc(NC(=O)Nc3ccccc3Cl)cc2)no1)C(=O)O` showed an inhibition [1] of 90%.
`CC(C)[C@H](NC(=O)c1nc(-c2ccc(NC(=O)Nc3ccccc3Cl)cc2)no1)C(=O)O` gave an inhibition [1] of 62%.
`CC(C)[C@H](NC(=O)c1nc(-c2ccc(NC(=O)Nc3ccc(Cl)cc3)cc2)no1)C(=O)O` gave an inhibition [1] of 40%.
`CC(C)[C@H](NC(=O)c1nc(-c2ccc(NC(=O)Nc3cccc(C(F)(F)F)c3)cc2)no1)C(=O)O` showed an inhibition [1] of 48%.
In the case of `CC(C)[C@H](NC(=O)c1cc(-c2ccc(NC(=O)C(=O)Nc3cccc(C(F)(F)F)c3)cc2)no1)C(=O)O`, the inhibition [1] was 16%.
For `CC(C)[C@H](NC(=O)c1cc(-c2ccc(NC(=O)Nc3ccc(F)cc3F)cc2)no1)C(=O)O`, the inhibition [1] was 85%.
Compound `CC(C)[C@H](NC(=O)c1cc(-c2ccc(NC(=O)Nc3ccc(Cl)cc3)cc2)no1)C(=O)O` has an inhibition [1] of 84%.
Compound `Cc1ccc(NC(=O)Nc2ccc(-c3cnc(C(=O)N[C@H](C(=O)O)C(C)C)o3)cc2)cc1C` has an inhibition [1] of 69%.
`Cc1ccc(NC(=O)Nc2ccc(-c3noc(C(=O)N[C@H](C(=O)O)C(C)C)n3)cc2)cc1` gave an inhibition [1] of 61%.
For `CC(C)[C@H](NC(=O)c1cc(-c2ccc(NC(=O)Nc3cccc(C(F)(F)F)c3)cc2)no1)C(=O)O`, the inhibition [1] was 85%.
`CC(C)[C@H](NC(=O)c1ncc(-c2ccc(NC(=O)Nc3cccc(C(F)(F)F)c3)cc2)o1)C(=O)O` gave an inhibition [1] of 75%.
Compound `CC(C)[C@H](NC(=O)c1cc(-c2ccc(NS(=O)(=O)c3c(F)cccc3F)cc2)no1)C(=O)O` has an inhibition [1] of 23%.
Compound `CC(C)[C@H](NC(=O)c1nc(-c2ccc(NC(=O)Nc3ccc(F)cc3)cc2)no1)C(=O)O` has an inhibition [1] of 61%.
With `CC(C)[C@H](NC(=O)c1cc(-c2ccc(NC(=O)Nc3cccc(Cl)c3)cc2)no1)C(=O)O` the inhibition [1] was 84%.
With `CC(C)[C@H](NC(=O)c1cc(-c2ccc(NC(=O)[C@H](O)c3ccccc3)cc2)no1)C(=O)O` the inhibition [1] was 59%.
With `CC(C)[C@H](NC(=O)c1nc(-c2ccc(NC(=O)Nc3cccc(Cl)c3)cc2)no1)C(=O)O` the inhibition [1] was 71%.
`CC(C)[C@H](NC(=O)c1ncc(-c2ccc(NC(=O)Nc3ccc(Cl)cc3Oc3ccccc3)cc2)o1)C(=O)O` gave an inhibition [1] of 91%.
`CC(C)[C@H](NC(=O)c1cc(-c2ccc(NC(=O)c3ccc(F)cc3)cc2)no1)C(=O)O` gave an inhibition [1] of 44%.
Compound `CC(C)[C@H](NC(=O)c1ncc(-c2ccc(NC(=O)Nc3ccc(Cl)cc3)cc2)o1)C(=O)O` has an inhibition [1] of 59%.
For `COc1ccc(NC(=O)Nc2ccc(-c3cc(C(=O)N[C@H](C(=O)O)C(C)C)on3)cc2)cc1`, the Activity (Mus musculus) was 90% and the solubility at 24 h [2] was 430 µg/mL (≈ 950 µM).
With `CC(C)[C@H](NC(=O)c1cc(-c2ccc(NC(=O)Nc3ccc(Cl)cc3Oc3ccccc3)cc2)no1)C(=O)O` the inhibition [1] was 91%, the Activity (Mus musculus) was 35% and the solubility at 24 h [2] was 140 µg/mL (≈ 255 µM).
`CC(C)[C@H](NC(=O)c1ccc(-c2ccc(Nc3nc4ccc(F)cc4s3)cc2)cc1)C(=O)O` gave an Activity (Mus musculus) of 84% and a solubility at 24 h [2] of 10 µg/mL (≈ 21.6 µM).
With `CC(C)[C@H](NC(=O)c1nc(-c2ccc(NC(=O)Nc3ccc(F)cc3F)cc2)no1)C(=O)O` the inhibition [1] was 75%.
With `Cc1ccc(NC(=O)Nc2ccc(-c3cc(C(=O)N[C@H](C(=O)O)C(C)C)on3)cc2)cc1C` the inhibition [1] was 83%.
`CC(C)[C@H](NC(=O)c1ncc(-c2ccc(NC(=O)Nc3ccc(Cl)cc3F)cc2)o1)C(=O)O` showed an inhibition [1] of 70%.
